Laboratory results reported in ChEMBL document CHEMBL1138269, “Antimicrobial lexitropsins containing amide, amidine, and alkene linking groups” (J Med Chem, 2007).
≈ marks a conversion by molar mass, not a printed value. Calls of active or inactive are those of the source. No cut-off for these calls is given here.

What was measured:
HS27 = test: Cytotoxicity against human HS27 cells; assay type: cell-based
Staphylococcus aureus [1] = test: Antibacterial activity against Staphylococcus aureus LS1 in mouse at 20 mg/kg, ip; assay type: functional, organism-based; parameters: dose 20 mg/kg
Procedure, shortened: (§1)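 Mice of 18-22 g, five per group, were inoculated intravenously with 50 million cfu of S. aureus LS-1, which causes bacteraemia and then joint localization within 3-4 days. A single dose (groups at 60, 40, 20 or 10 mg/kg) was given iv or ip. Joint inflammation was scored, with caliper measurement of affected joint diameter.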

Staphylococcus aureus [2] = test: Antibacterial activity against methicillin-resistant Staphylococcus aureus clinical isolate 5; assay type: functional
Procedure, shortened: (§2)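 Broth microdilution MIC against clinical S. aureus isolates (incl. MRSA), run per NCCLS guidelines in 96-well plates. Test sample dissolved in sterile water to a 200 µg mL-1 working concentration, then doubling dilutions in Mueller-Hinton broth. Incubated at 37 °C, growth read visually plus resazurin indicator. MIC reported in µg/mL.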

Enterococcus faecalis = test: Antibacterial activity against Streptococcus faecalis NCTC 775; assay type: functional; details: Enterococcus faecalis, NCTC 775; read-out: MIC
Procedure, shortened: (§3)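 Broth microdilution in Mueller-Hinton broth. Samples were dissolved in sterile water to 200 µg mL-1 as the working solution and doubling dilutions were made across rows. Plates were incubated at 37 °C and inspected visually, with resazurin added as growth indicator. MIC reported in µg mL-1.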

Staphylococcus aureus [3] = test: Antibacterial activity against methicillin-resistant Staphylococcus aureus clinical isolate 4; assay type: functional; procedure, shortened: as §2
Staphylococcus aureus [4] = test: Antibacterial activity against methicillin-resistant Staphylococcus aureus clinical isolate 1; assay type: functional; procedure, shortened: as §2
Staphylococcus aureus [5] = test: Antibacterial activity against methicillin-resistant Staphylococcus aureus clinical isolate 2; assay type: functional; procedure, shortened: as §2
[6] = system: Mycolicibacterium fortuitum; test: Antibacterial activity against Mycobacterium fortuitum NCTC 10394; assay type: functional; procedure, shortened: as §3
Aspergillus niger = test: Antifungal activity against Aspergillus niger IMI 149007; assay type: functional
Procedure, shortened: (§4)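 Antifungal microdilution in Sabouraud broth. Test sample at 200 µg mL-1 working solution in sterile water was serially doubled down successive rows. Incubation was at 25 °C, followed by visual growth check and addition of resazurin indicator. Read-out is MIC in µg mL-1.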

L929 = test: Cytotoxicity against mouse L929 cells; assay type: cell-based
Candida albicans = test: Antifungal activity against Candida albicans NCPF 3179; assay type: functional; details: Candida albicans; read-out: MIC; procedure, shortened: as §4
Staphylococcus aureus [7] = test: Antibacterial activity against methicillin-resistant Staphylococcus aureus clinical isolate 3; assay type: functional; procedure, shortened: as §2
Staphylococcus aureus [8] = test: Antibacterial activity against methicillin-sensitive Staphylococcus aureus NCTC 6571; assay type: functional; details: Staphylococcus aureus, NCTC 6571; read-out: MIC; procedure, shortened: as §3
A-375 = test: Cytotoxicity against human A375 cells; assay type: cell-based
[9] = Cytotoxicity against human TE671 cells; assay type: cell-based; details: te-671
Staphylococcus aureus [10] = test: Antibacterial activity against Staphylococcus aureus LS1 in mouse at 40 mg/kg, ip; assay type: functional, organism-based; parameters: dose 40 mg/kg; procedure, shortened: as §1
Jurkat = test: Cytotoxicity against human Jurkat cells; assay type: cell-based
H9c2 = test: Cytotoxicity against rat H9C2 cells; assay type: cell-based

Row | Structure (SMILES) | Activity (HS27) | Activity (Staphylococcus aureus [1]) | MIC (Staphylococcus aureus [2]) | MIC (Enterococcus faecalis) | MIC (Staphylococcus aureus [3]) | MIC (Staphylococcus aureus [4]) | MIC (Staphylococcus aureus [5]) | MIC [6] | MIC (Aspergillus niger) | Activity (L929) | MIC (Candida albicans) | MIC (Staphylococcus aureus [7]) | MIC (Staphylococcus aureus [8]) | Activity (A-375) | Activity [9] | Activity (Staphylococcus aureus [10]) | Activity (Jurkat) | Activity (H9c2)
1 | Cn1cc(NC(=O)c2cc(NC(=O)c3ccc(/C=C/c4cnc5ccccc5c4)cc3)cn2C)cc1C(=O)NCCN1CCOCC1 [MGB-BP-3] | Non-toxic | Active | 0.12 µg/mL (≈ 0.19 µM) | 25 µg/mL (≈ 39.6 µM) | 0.25 µg/mL (≈ 0.396 µM) | 0.12 µg/mL (≈ 0.19 µM) | 0.25 µg/mL (≈ 0.396 µM) | 50 µg/mL (≈ 79.1 µM) | 25 µg/mL (≈ 39.6 µM) | Non-toxic | 50 µg/mL (≈ 79.1 µM) | 0.12 µg/mL (≈ 0.19 µM) | 3 µg/mL (≈ 4.75 µM) | – | – | – | – | –
2 | COc1ccc(/C=C/c2ccc(C(=O)Nc3cc(C(=O)Nc4cc(C(=O)NCCN5CCOCC5)n(C)c4)n(C)c3)cn2)cc1 | – | – | 0.5 µg/mL (≈ 0.817 µM) | 6 µg/mL (≈ 9.81 µM) | 2 µg/mL (≈ 3.27 µM) | 0.5 µg/mL (≈ 0.817 µM) | 4 µg/mL (≈ 6.54 µM) | 50 µg/mL (≈ 81.7 µM) | 50 µg/mL (≈ 81.7 µM) | Non-toxic | 25 µg/mL (≈ 40.9 µM) | 2 µg/mL (≈ 3.27 µM) | 6 µg/mL (≈ 9.81 µM) | Non-toxic | Non-toxic | Active | Non-toxic | Non-toxic
3 | COc1cccc(/C=C/c2ccc(C(=O)Nc3cc(C(=O)Nc4cc(C(=O)NCCN5CCOCC5)n(C)c4)n(C)c3)cc2)c1 | – | – | 4 µg/mL (≈ 6.55 µM) | 50 µg/mL (≈ 81.9 µM) | 4 µg/mL (≈ 6.55 µM) | 2 µg/mL (≈ 3.27 µM) | 4 µg/mL (≈ 6.55 µM) | > 50 µg/mL | > 50 µg/mL | – | > 50 µg/mL | 4 µg/mL (≈ 6.55 µM) | 6 µg/mL (≈ 9.82 µM) | – | – | – | – | –
4 | CN(C)CCCNC(=O)c1cc(NC(=O)c2cc(NC(=O)c3ccc(/C=C/c4cnc5ccccc5c4)cc3)cn2C)cn1C | – | – | 25 µg/mL (≈ 41.4 µM) | 13 µg/mL (≈ 21.5 µM) | 25 µg/mL (≈ 41.4 µM) | 25 µg/mL (≈ 41.4 µM) | 25 µg/mL (≈ 41.4 µM) | > 50 µg/mL | > 50 µg/mL | – | > 50 µg/mL | 25 µg/mL (≈ 41.4 µM) | 32 µg/mL (≈ 53 µM) | – | – | – | – | –
5 | COc1cccc(/C=C/c2ccc(C(=O)Nc3cc(C(=O)Nc4nc(C(=O)NCCCN(C)C)c(CCC(C)C)s4)n(C)c3)cc2)c1 | – | – | 8 µg/mL (≈ 12.2 µM) | > 50 µg/mL | 8 µg/mL (≈ 12.2 µM) | 8 µg/mL (≈ 12.2 µM) | 8 µg/mL (≈ 12.2 µM) | > 50 µg/mL | > 50 µg/mL | – | > 50 µg/mL | 8 µg/mL (≈ 12.2 µM) | > 50 µg/mL | – | – | – | – | –
6 | COc1cccc(C(=N)Nc2cc(C(=O)Nc3cc(C(=O)Nc4nc(C(=O)NCCN5CCOCC5)c(C(C)C)s4)n(C)c3)n(C)c2)c1 | – | – | 32 µg/mL (≈ 47.4 µM) | > 50 µg/mL | 32 µg/mL (≈ 47.4 µM) | 16 µg/mL (≈ 23.7 µM) | 64 µg/mL (≈ 94.7 µM) | > 50 µg/mL | > 50 µg/mL | – | > 50 µg/mL | 32 µg/mL (≈ 47.4 µM) | > 50 µg/mL | – | – | – | – | –
7 | Cn1cc(NC(=O)c2cc(NC(=O)c3ccc(/C=C/c4cccnc4)cc3)cn2C)cc1C(=O)NCCN1CCOCC1 | – | – | 1 µg/mL (≈ 1.72 µM) | 35 µg/mL (≈ 60.2 µM) | 8 µg/mL (≈ 13.8 µM) | 2 µg/mL (≈ 3.44 µM) | 8 µg/mL (≈ 13.8 µM) | > 50 µg/mL | > 50 µg/mL | – | > 50 µg/mL | 4 µg/mL (≈ 6.88 µM) | 35 µg/mL (≈ 60.2 µM) | – | – | – | – | –
8 | COc1cccc(/C=C/c2cccc(C(=O)Nc3cc(C(=O)Nc4nc(C(=O)NCCCN(C)C)c(CCC(C)C)s4)n(C)c3)c2)c1 | – | – | 32 µg/mL (≈ 48.7 µM) | > 50 µg/mL | 32 µg/mL (≈ 48.7 µM) | 32 µg/mL (≈ 48.7 µM) | 32 µg/mL (≈ 48.7 µM) | > 50 µg/mL | > 50 µg/mL | – | > 50 µg/mL | 32 µg/mL (≈ 48.7 µM) | > 50 µg/mL | – | – | – | – | –
